What was measured:
[1] = target: Growth hormone secretagogue receptor type 1 (Homo sapiens, UniProt Q92847); assay: Agonist activity at human GHS receptor expressed in H4 cells by FLIPR assay; type: functional, cell-based
Rattus norvegicus [2] = assay: Stimulation of growth hormone release in rat at 0.17 umol/kg, iv relative to control; type: functional
How it was run: (§1)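 Fasted male Wistar rats (200–250 g) were anesthetized with ketamine 30 mg/kg plus xylazine 10 mg/kg ip. They were dosed iv at 10 mL/kg in vehicle (10% ethanol, […] V/V), five rats per group. Aortic blood was drawn 15 min post-dose, and plasma rat GH was measured by radioimmunoassay. Results are given as % GH increase ± SEM versus vehicle control.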

Rattus norvegicus [3] = assay: Stimulation of growth hormone release in rat at 0.052 umol/kg, iv relative to control; type: functional; how it was run: as §1
Rattus norvegicus [4] = assay: Stimulation of growth hormone release in rat at 0.017 umol/kg, iv relative to control; type: functional; how it was run: as §1

Sequence of Growth hormone secretagogue receptor type 1 (Q92847 whole entry): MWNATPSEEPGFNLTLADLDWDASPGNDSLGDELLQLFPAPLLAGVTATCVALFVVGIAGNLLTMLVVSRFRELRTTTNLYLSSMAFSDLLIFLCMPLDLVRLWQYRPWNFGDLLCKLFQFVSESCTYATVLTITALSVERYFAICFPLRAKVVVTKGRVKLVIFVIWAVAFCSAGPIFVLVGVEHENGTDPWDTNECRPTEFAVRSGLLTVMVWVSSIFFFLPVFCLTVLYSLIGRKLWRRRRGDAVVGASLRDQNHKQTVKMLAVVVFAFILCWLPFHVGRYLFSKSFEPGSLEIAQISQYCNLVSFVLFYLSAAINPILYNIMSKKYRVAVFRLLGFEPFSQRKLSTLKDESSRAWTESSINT

| SMILES | EC50 [1] [nM] | Intrinsic activity [1] [%] | Activity (Rattus norvegicus [2]) [%] | Activity (Rattus norvegicus [3]) [%] | Activity (Rattus norvegicus [4]) [%] |
| --- | --- | --- | --- | --- | --- |
| CC(C)(N)C(=O)N[C@H](COCc1ccccc1)c1nnnn1CCCC(=O)NCCCO | 27 | > 85 |  |  |  |
| CC(C)(N)C(=O)N[C@H](COCc1ccccc1)c1nnnn1CCOc1cccc(C(=O)NCCO)c1 | 8.4 | > 85 |  |  |  |
| CC(C)(N)C(=O)N[C@H](COCc1ccccc1)c1nnnn1CCOc1cccc(C(=O)NCCCCO)c1 | 3 | > 85 |  |  |  |
| CC(C)(N)C(=O)N[C@H](COCc1ccccc1)c1nnnn1CCCC(=O)NCCCCO | 1.8 | > 85 |  |  |  |
| CC(C)(N)C(=O)N[C@H](COCc1ccccc1)c1nnnn1CCCC(=O)NCCN1CCNC1=O | 3.3 | > 85 |  |  |  |
| CC(C)(N)C(=O)N[C@H](COCc1ccccc1)c1nnnn1CCCC(=O)NCCC(N)=O | 7.6 | > 85 |  |  |  |
| CC(C)(N)C(=O)N[C@H](COCc1ccccc1)c1nnnn1CCOc1ccccc1C(=O)NCCCCO | 0.9 | > 85 |  |  |  |
| CC(C)(N)C(=O)N[C@H](COCc1ccccc1)c1nnnn1CCCC(=O)NCCOCCO | 0.7 | > 85 |  |  |  |
| CC(C)(N)C(=O)N[C@H](COCc1ccccc1)c1nnnn1CCCC(=O)NCCCCCCO | 0.6 | > 85 | 522 |  |  |
| CC(C)(N)C(=O)N[C@H](COCc1ccccc1)c1nnnn1CCCC(=O)NCCS(=O)(=O)CCO | 0.2 | > 85 | 1290 | 956 | 398 |
| CC(C)(N)C(=O)N[C@H](COCc1ccccc1)c1nnnn1CCCC(=O)NCCc1cccc(S(=O)(=O)CCO)c1 | 105 | > 85 |  |  |  |
| CN(CCc1cccc(O)c1)C(=O)CCCn1nnnc1[C@@H](COCc1ccccc1)NC(=O)C(C)(C)N | 3.1 | > 85 |  |  |  |
| CCCCNC(=O)CCCn1nnnc1[C@@H](COCc1ccccc1)NC(=O)C(C)(C)N |  | > 85 |  |  |  |
| CN(CCc1cccc(S(=O)(=O)CCO)c1)C(=O)CCCn1nnnc1[C@@H](COCc1ccccc1)NC(=O)C(C)(C)N | 2.9 | > 85 |  |  |  |
| CC(C)(N)C(=O)N[C@H](COCc1ccccc1)c1nnnn1CCCC(=O)NCCCCCO | 1.3 | > 85 |  |  |  |
| CC(C)(N)C(=O)N[C@H](COCc1ccccc1)c1nnnn1CCCC(=O)NCCc1ccccc1 | 23 | > 85 |  |  |  |
| CC(C)(N)C(=O)N[C@H](COCc1ccccc1)c1nnnn1CCCC(=O)NCC(F)(F)F | 26 | > 85 |  |  |  |

Second part, led by results:

| EC50 [1] [nM] | Intrinsic activity [1] [%] | SMILES | Activity (Rattus norvegicus [2]) [%] | Activity (Rattus norvegicus [3]) [%] | Activity (Rattus norvegicus [4]) [%] |
| --- | --- | --- | --- | --- | --- |
| 140 | > 85 | CCOC(=O)CCNC(=O)CCCn1nnnc1[C@@H](COCc1ccccc1)NC(=O)C(C)(C)N |  |  |  |
| 70 | > 85 | CC(C)(N)C(=O)N[C@H](COCc1ccccc1)c1nnnn1CCCC(=O)Nc1ccccc1 |  |  |  |
| 33 | > 85 | CC(C)(N)C(=O)N[C@H](COCc1ccccc1)c1nnnn1CCCC(=O)NCCCc1ccccc1 |  |  |  |
| 0.64 | > 85 | CC(C)(N)C(=O)N[C@H](COCc1ccccc1)c1nnnn1CCNC(=O)CCc1cccc(O)c1 |  |  |  |
| 14.7 | > 85 | CC(C)(N)C(=O)N[C@H](COCc1ccccc1)c1nnnn1CCNC(=O)CCS(C)(=O)=O |  |  |  |
| 0.2 | > 85 | CC(C)(N)C(=O)N[C@H](COCc1ccccc1)c1nnnn1CCCC(=O)NCCSCCO |  |  |  |
| 32 | > 85 | CC(C)(N)C(=O)N[C@H](COCc1ccccc1)c1nnnn1CCCC(=O)NCc1ccccc1 |  |  |  |
| 0.2 | > 85 | CC(C)(N)C(=O)N[C@H](COCc1ccccc1)c1nnnn1CCCC(=O)NCCc1cccc(O)c1 | 606 |  |  |
| 521 | > 85 | CC(C)(N)C(=O)N[C@H](COCc1ccccc1)c1nnnn1CCCC(=O)N[C@H]1CC[C@H](O)CC1 |  |  |  |
| 4.1 | > 85 | CC(C)(N)C(=O)N[C@H](COCc1ccccc1)c1nnnn1CCCC(=O)NCCS(C)(=O)=O |  |  |  |
|  | > 85 | CCCCCCCC(=O)OC[C@H](NC(=O)CNC(=O)[C@@H](N)CCCNC(=N)N)C(=O)N[C@@H](CO)C(=O)N[C@@H](Cc1ccccc1)C(=O)N[C@@H](CC(C)C)C(=O)N[C@@H](CO)C(=O)N1CCC[C@H]1C(=O)N[C@@H](CCC(=O)O)C(=O)N[C@@H](Cc1cnc[nH]1)C(=O)N[C@@H](CCC(N)=O)C(=O)N[C@@H](CCCCN)C(=O)N[C@@H](C)C(=O)N[C@@H](CCC(N)=O)C(=O)N[C@@H](CCC(N)=O)C(=O)N[C@@H](CCCNC(=N)N)C(=O)N[C@@H](CCCCN)C(=O)N[C@@H](CCC(=O)O)C(=O)N[C@@H](CO)C(=O)N[C@@H](CCCCN)C(=O)N[C@@H](CCCCN)C(=O)N1CCC[C@H]1C(=O)N1CCC[C@H]1C(=O)N[C@@H](C)C(=O)N[C@@H](CCCCN)C(=O)N[C@@H](CC(C)C)C(=O)N[C@@H](CCC(N)=O)C(=O)N1CCC[C@H]1C(=O)O |  |  |  |
| 204 | > 85 | CC(C)(N)C(=O)N[C@H](COCc1ccccc1)c1nnnn1CCCC(=O)NCCC(=O)O |  |  |  |
|  | > 85 | CC(C)(N)C(=O)N[C@H](COCc1ccccc1)c1nnnn1CCOC(=O)NCCCCO | 264 |  |  |
| 11 | > 85 | CC(C)(N)C(=O)N[C@H](COCc1ccccc1)c1nnnn1CCOc1ccccc1C(=O)NCCO |  |  |  |
| 40 | > 85 | CC(C)(N)C(=O)N[C@H](COCc1ccccc1)c1nnnn1CCCC(=O)NCCO |  |  |  |
| 4.4 | > 85 | CC(C)(N)C(=O)N[C@H](COCc1ccccc1)c1nnnn1CCNC(=O)CCCCO | 722 |  |  |
| 1.4 | > 85 | CC(C)(N)C(=O)N[C@H](COCc1ccccc1)c1nnnn1CCCC(=O)NCCS(N)(=O)=O | 408 |  |  |
